{
  "source": "ChEMBL document CHEMBL1124108",
  "about": "“Antihypertensive thiadiazoles. 2. Vasodilator activity of some 2-aryl-5-guanidino-1,3,4-thiadiazoles” (1988)",
  "key": {"[1]": {"test_system": "Rattus norvegicus", "assay": "Maximum percentage reduction in mean blood pressure and heart rate in metacorticoid (DOCA) hypertensive rats at a standard intraperitoneal dose of 100 mg/kg", "assay_type": "functional"}, "[2]": {"test_system": "Rattus norvegicus", "assay": "Increase in diastolic blood pressure at 0.1 ug/kg intravenous dosing of noradrenaline in pithed rats", "assay_type": "functional, Artery", "outline": "(§1)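 The pithed-rat preparation was used: male rats (200-300 g) got drug or isotonic saline ip in groups of five, 2 h beforehand (one reference agent 1 h). Doses were 50, 25 or 5 mg/kg. Rats were under halothane, cannulated, pithed and ventilated with room air. Noradrenaline (0.1-1.0 µg/kg) or angiotensin (0.03-0.3 µg/kg) was injected iv, and the increase in diastolic pressure was recorded in mmHg.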"}, "[3]": {"species": "Rattus norvegicus", "assay": "Increase in diastolic blood pressure at 1 Htz electrical stimulation in the pithed rats", "assay_type": "functional, Artery", "outline": "(§2)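 Male rats (200-300 g) were given drug or isotonic saline ip, in groups of five, 2 h before pithing (one reference agent 1 h before). Doses were 50 or 25 mg/kg, or 5 mg/kg for the reference agent. Rats were put under halothane, tracheally cannulated, pithed through the left orbit and ventilated with room air at 50 strokes/min. After iv tubocurarine (1 mg/kg), the whole sympathetic outflow was stimulated at 1, 3 or 6 Hz (0.5 ms, 20 V, 15 s). The rise in diastolic pressure was recorded in mmHg.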"}, "[4]": {"test_system": "Rattus norvegicus", "assay": "Summation of percentage reductions, compared to pretreatment controls, in MABP of DOCA hypertensive rats at 1,2,3,5,8 hr after the 50 mg/kg oral dose.", "assay_type": "functional", "outline": "(§3)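 DOCA hypertensive rats (n = 5) were dosed orally. MABP (diastolic + one-third pulse pressure) was read before dosing and at 1, 2, 3, 5 and 8 h. The value is the sum of the % reductions from pretreatment control over these five time points.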"}, "[5]": {"test_system": "Rattus norvegicus", "assay": "Summation of percentage reductions, compared to pretreatment controls, in MABP of DOCA hypertensive rats at 1,2,3,5,8 hr after the 100 mg/kg oral dose.", "assay_type": "functional", "outline": "as §3"}, "[6]": {"test_system": "Rattus norvegicus", "assay": "Increase in diastolic blood pressure at 0.03 ug/kg intravenous dosing of angiotensin in pithed rats", "assay_type": "functional, Artery", "outline": "as §1"}, "[7]": {"species": "Rattus norvegicus", "assay": "Increase in diastolic blood pressure at 3 Htz electrical stimulation in the pithed rats", "assay_type": "functional, Artery", "outline": "as §2"}, "[8]": {"test_system": "Rattus norvegicus", "assay": "Increase in diastolic blood pressure at 0.3 ug/kg intravenous dosing of noradrenaline in pithed rats", "assay_type": "functional, Artery", "outline": "as §1"}, "[9]": {"test_system": "Rattus norvegicus", "assay": "Increase in diastolic blood pressure at 0.3 ug/kg intravenous dosing of angiotensin in pithed rats", "assay_type": "functional, Artery", "outline": "as §1"}, "[10]": {"test_system": "Rattus norvegicus", "assay": "Increase in diastolic blood pressure at 0.1 ug/kg intravenous dosing of angiotensin in pithed rats", "assay_type": "functional, Artery", "outline": "as §1"}, "[11]": {"test_system": "Rattus norvegicus", "assay": "Maximum percentage reduction in mean arterial blood pressure in metacorticoid (DOCA) hypertensive rats at a standard oral dose of 50 mg/kg", "assay_type": "functional", "outline": "(§4)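 Rats were DOCA hypertensive. For oral dosing, food was withdrawn 18 h before; rats dosed ip were not starved. The vehicle was isotonic saline. Pressure was recorded by transducer under minimal restraint: twice before dosing, then at 1, 2, 3, 5 and 22 h. MABP was taken as diastolic + one-third pulse pressure. The value is the maximum % fall from the mean of the two pretreatment readings, n = 3-5.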"}, "[12]": {"test_system": "Rattus norvegicus", "assay": "Increase in diastolic blood pressure at 1.0 ug/kg intravenous dosing of noradrenaline in pithed rats", "assay_type": "functional, Artery", "outline": "as §1"}, "[13]": {"test_system": "Rattus norvegicus", "assay": "Maximum percentage reduction in mean arterial blood pressure in metacorticoid (DOCA) hypertensive rats at a standard oral dose of 100 mg/kg", "assay_type": "functional", "outline": "as §4"}, "[14]": {"species": "Rattus norvegicus", "assay": "Increase in diastolic blood pressure at 6 Htz electrical stimulation in the pithed rats", "assay_type": "functional, Artery", "outline": "as §2"}, "[15]": {"test_system": "Rattus norvegicus", "assay": "Maximum percentage reduction in mean blood pressure in metacorticoid (DOCA) hypertensive rats at a standard intraperitoneal dose of 100 mg/kg", "assay_type": "functional", "outline": "as §4"}, "[16]": {"test_system": "Rattus norvegicus", "assay": "Increase in diastolic blood pressure at r 0.3 ug/kg intravenous dosing of noradrenaline in pithed rats", "assay_type": "functional, Artery", "outline": "as §1"}, "[17]": {"test_system": "Rattus norvegicus", "assay": "Maximum percentage reduction in mean blood pressure in metacorticoid (DOCA) hypertensive rats at a standard oral dose of 10 mg/kg", "assay_type": "functional", "outline": "as §4"}, "[18]": {"test_system": "Rattus norvegicus", "assay": "Increase in diastolic blood pressure for 1.0 ug/kg intravenous dosing of noradrenaline in pithed rats", "assay_type": "functional, Artery", "outline": "as §1"}, "[19]": {"species": "Rattus norvegicus", "assay": "Increase in diastolic blood pressure for 3 Htz electrical stimulation in the pithed rats", "assay_type": "functional, Artery", "outline": "as §2"}, "[20]": {"test_system": "Rattus norvegicus", "assay": "Maximum percentage reduction in mean blood pressure in metacorticoid (DOCA) hypertensive rats at a standard oral dose of 50 mg/kg", "assay_type": "functional", "outline": "as §4"}, "[21]": {"test_system": "Rattus norvegicus", "assay": "Increase in diastolic blood pressure for 0.1 ug/kg intravenous dosing of noradrenaline in pithed rats", "assay_type": "functional, Artery", "outline": "as §1"}, "[22]": {"species": "Rattus norvegicus", "assay": "Increase in diastolic blood pressure for 6 Htz electrical stimulation in the pithed rats", "assay_type": "functional, Artery", "outline": "as §2"}, "[23]": {"species": "Rattus norvegicus", "assay": "Increase in diastolic blood pressure for 1 Htz electrical stimulation in the pithed rats", "assay_type": "functional, Artery", "outline": "as §2"}, "[24]": {"test_system": "Rattus norvegicus", "assay": "Increase in diastolic blood pressure for 0.1 ug/kg intravenous dosing of angiotensin in pithed rats", "assay_type": "functional, Artery", "outline": "as §1"}, "[25]": {"test_system": "Rattus norvegicus", "assay": "Maximum percentage reduction in mean blood pressure in metacorticoid (DOCA) hypertensive rats at a standard oral dose of 100 mg/kg", "assay_type": "functional", "outline": "as §4"}, "[26]": {"test_system": "Rattus norvegicus", "assay": "Increase in diastolic blood pressure for 0.03 ug/kg intravenous dosing of angiotensin in pithed rats", "assay_type": "functional, Artery", "outline": "as §1"}, "[27]": {"test_system": "Rattus norvegicus", "assay": "Increase in diastolic blood pressure for 0.3 ug/kg intravenous dosing of angiotensin in pithed rats", "assay_type": "functional, Artery", "outline": "as §1"}, "[28]": {"test_system": "Rattus norvegicus", "assay": "Increase in diastolic blood pressure for 0.3 ug/kg intravenous dosing of noradrenaline in pithed rats", "assay_type": "functional, Artery", "outline": "as §1"}},
  "data": [
    {"smiles": "COc1ccc(-c2nnc(N=C(N)N)s2)cc1.Cl", "values": [
      {"measurement": "Reduction", "setting": "[1]", "result": 28, "unit": "%"}
    ]},
    {"smiles": "Cc1ccccc1-c1nnc(N=C(N)N)s1.Cl", "values": [
      {"measurement": "Increase in blood pressure", "setting": "[2]", "result": 12, "unit": "mmHg"},
      {"measurement": "Increase in blood pressure", "setting": "[3]", "result": 13, "unit": "mmHg"},
      {"measurement": "Summation MABP", "setting": "[4]", "result": 115},
      {"measurement": "Summation MABP", "setting": "[5]", "result": 167},
      {"measurement": "Increase in blood pressure", "setting": "[6]", "result": 2, "unit": "mmHg"},
      {"measurement": "Increase in blood pressure", "setting": "[7]", "result": 29, "unit": "mmHg"},
      {"measurement": "Increase in blood pressure", "setting": "[8]", "result": 23, "unit": "mmHg"},
      {"measurement": "Increase in blood pressure", "setting": "[9]", "result": 22, "unit": "mmHg"},
      {"measurement": "Increase in blood pressure", "setting": "[10]", "result": 9, "unit": "mmHg"},
      {"measurement": "Reduction", "setting": "[11]", "result": 36, "unit": "%"},
      {"measurement": "Increase in blood pressure", "setting": "[12]", "result": 39, "unit": "mmHg"},
      {"measurement": "Reduction", "setting": "[13]", "result": 41, "unit": "%"},
      {"measurement": "Increase in blood pressure", "setting": "[14]", "result": 35, "unit": "mmHg"}
    ]},
    {"smiles": "Cl.N=C(N)Nc1nnc(-c2ccc(Cl)cc2)s1", "values": [
      {"measurement": "Reduction", "setting": "[15]", "result": 18, "unit": "%"}
    ]},
    {"smiles": "CCCC/N=C(/N)Nc1nnc(-c2ccccc2C)s1.Cl", "values": [
      {"measurement": "Summation MABP", "setting": "[4]", "result": 126},
      {"measurement": "Summation MABP", "setting": "[5]", "result": 159},
      {"measurement": "Increase in blood pressure", "setting": "[7]", "result": 20, "unit": "mmHg"},
      {"measurement": "Increase in blood pressure", "setting": "[8]", "result": 42, "unit": "mmHg"},
      {"measurement": "Increase in blood pressure", "setting": "[10]", "result": 23, "unit": "mmHg"},
      {"measurement": "Reduction", "setting": "[11]", "result": 31, "unit": "%"},
      {"measurement": "Reduction", "setting": "[13]", "result": 39, "unit": "%"}
    ]},
    {"smiles": "Cc1ccccc1-c1nnc(NC2=NCCN2)s1.Cl", "values": [
      {"measurement": "Increase in blood pressure", "setting": "[2]", "result": 10, "unit": "mmHg"},
      {"measurement": "Increase in blood pressure", "setting": "[3]", "result": 17, "unit": "mmHg"},
      {"measurement": "Summation MABP", "setting": "[4]", "result": 117},
      {"measurement": "Summation MABP", "setting": "[5]", "result": 194},
      {"measurement": "Increase in blood pressure", "setting": "[6]", "result": 15, "unit": "mmHg"},
      {"measurement": "Increase in blood pressure", "setting": "[7]", "result": 34, "unit": "mmHg"},
      {"measurement": "Increase in blood pressure", "setting": "[16]", "result": 21, "unit": "mmHg"},
      {"measurement": "Increase in blood pressure", "setting": "[9]", "result": 43, "unit": "mmHg"},
      {"measurement": "Increase in blood pressure", "setting": "[10]", "result": 27, "unit": "mmHg"},
      {"measurement": "Reduction", "setting": "[11]", "result": 28, "unit": "%"},
      {"measurement": "Increase in blood pressure", "setting": "[12]", "result": 44, "unit": "mmHg"},
      {"measurement": "Reduction", "setting": "[13]", "result": 43, "unit": "%"},
      {"measurement": "Increase in blood pressure", "setting": "[14]", "result": 45, "unit": "mmHg"}
    ]},
    {"smiles": "Nc1cc(N2CCCCC2)nc(N)[n+]1[O-]", "note": "[MINOXIDIL]", "values": [
      {"measurement": "Reduction", "setting": "[17]", "result": 42, "unit": "%"}
    ]},
    {"smiles": "N=C(N)Nc1nnc(-c2c(Cl)cccc2Cl)s1", "values": [
      {"measurement": "Reduction", "setting": "[1]", "result": 34, "unit": "%"}
    ]},
    {"smiles": "COCC/N=C(/N)Nc1nnc(-c2ccccc2C)s1.Cl", "values": [
      {"measurement": "Increase in blood pressure", "setting": "[18]", "result": 45, "unit": "mmHg"},
      {"measurement": "Summation MABP", "setting": "[4]", "result": 113},
      {"measurement": "Increase in blood pressure", "setting": "[19]", "result": 52, "unit": "mmHg"},
      {"measurement": "Reduction", "setting": "[20]", "result": 29, "unit": "%"},
      {"measurement": "Increase in blood pressure", "setting": "[21]", "result": 13, "unit": "mmHg"},
      {"measurement": "Summation MABP", "setting": "[5]", "result": 157},
      {"measurement": "Increase in blood pressure", "setting": "[22]", "result": 65, "unit": "mmHg"},
      {"measurement": "Increase in blood pressure", "setting": "[23]", "result": 30, "unit": "mmHg"},
      {"measurement": "Increase in blood pressure", "setting": "[24]", "result": 28, "unit": "mmHg"},
      {"measurement": "Reduction", "setting": "[25]", "result": 37, "unit": "%"},
      {"measurement": "Increase in blood pressure", "setting": "[26]", "result": 14, "unit": "mmHg"},
      {"measurement": "Increase in blood pressure", "setting": "[27]", "result": 44, "unit": "mmHg"},
      {"measurement": "Increase in blood pressure", "setting": "[28]", "result": 25, "unit": "mmHg"}
    ]}
  ]
}
